From ChEMBL document CHEMBL2401645, “Bivalent ligands that target μ opioid (MOP) and cannabinoid1 (CB1) receptors are potent analgesics devoid of tolerance” (2013)
The source made the active and inactive calls. The calls are words filed in the database; no cut-off is given here.

Tests used:
Mus musculus [1] = assay: Antinociceptive activity in ICR-CD1 mouse at 2500 pmol, icv by radiant heat tail flick test; assay type: functional
Mus musculus [2] = assay: Antinociceptive activity in ICR-CD1 mouse at 2500 pmol administered intrathecally by radiant heat tail flick test; assay type: functional
Mus musculus [3] = assay: Reduction in tolerance acquisition in ICR-CD1 mouse assessed as compound antinociception effect at 125 to 2500 pmol, icv administered on day 1 and repeated on day 2 measured on day 1 by radiant heat tail flick test; assay type: functional; design: scale not given: the % may be the effect or the level left
Method in brief: (§1)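 Tolerance test in male ICR-CD1 mice given i.c.v. The highest dose of the day-1 dose-response curve is given on day 1 and repeated 24 h later in the same mice. Radiant-heat tail-flick %MPE is recorded each day, and mice with no significant day-to-day difference are classed as not tolerant.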

Mus musculus [4] = assay: Ratio of ED50 for antinociception activity in icv dosed ICR-CD1 mouse to ED50 for antinociception activity in intrathecally dosed ICR-CD1 mouse by radiant heat tail flick test; assay type: functional
Method in brief: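 ED50 values (pmol/mouse) come from radiant-heat tail-flick dose-response curves in male ICR-CD1 mice after i.c.v. or i.t. injection, with %MPE read-out and at least three groups of 8–10 mice per curve. The ratio is i.c.v. ED50 divided by i.t. ED50.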

Mus musculus [5] = assay: Antinociceptive activity against icv dosed ICR-CD1 mouse by radiant heat tail flick test; assay type: functional
Method in brief: (§2)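 Male ICR-CD1 mice (17–25 g), single i.c.v. or i.t. injection; tail-flick latency to radiant heat. Antinociception as %MPE = (Test − Control)/(10 − Control) × 100. Dose-response curves from at least three groups of 8–10 mice, each mouse used once; ED50 with 95% C.I. in pmol/mouse.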

Mus musculus [6] = assay: Reduction in tolerance acquisition in ICR-CD1 mouse assessed as compound antinociception effect at 125 to 2500 pmol intrathecally administered on day 1 and repeated on day 2 measured on day 2 by radiant heat tail flick test; assay type: functional; design: scale not given: the % may be the effect or the level left
Mus musculus [7] = assay: Reduction in tolerance acquisition in ICR-CD1 mouse assessed as compound antinociception effect at 125 to 2500 pmol, icv administered on day 1 and repeated on day 2 measured on day 2 by radiant heat tail flick test; assay type: functional; design: scale not given: the % may be the effect or the level left; method in brief: as §1
Mus musculus [8] = assay: Reduction in tolerance acquisition in ICR-CD1 mouse assessed as compound antinociception effect at 125 to 2500 pmol intrathecally administered on day 1 and repeated on day 2 measured on day 1 by radiant heat tail flick test; assay type: functional; design: scale not given: the % may be the effect or the level left
Mus musculus [9] = assay: Antinociceptive activity against intrathecally dosed ICR-CD1 mouse by radiant heat tail flick test; assay type: functional; method in brief: as §2
[10] = target: Cannabinoid receptor 1/Mu-type opioid receptor (Homo sapiens) (UniProt P21554+P35372); assay: Induction of human MOPR/CB1receptor internalization transiently expressed in HEK293 cells at 1 uM after 30 mins by immunofluorescence assay; assay type: cell-based
Method in brief: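 HEK-293 cells were transiently transfected with human MOP and CB1 cDNA (16 μg per 2 million cells) and seeded into chamber slides 24 h later. After a further 24 h, cells were exposed to ligand (1 μM) for 30 min. They were then fixed in 4% paraformaldehyde and incubated overnight at 4°C with MOP- and CB1-selective primary antibodies. Fluorescent secondaries (red MOP, green CB1) were applied, and receptor location was imaged by confocal microscopy.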

Mus musculus [11] = assay: Antinociceptive activity in ICR-CD1 mouse at 250 pmol administered intrathecally by radiant heat tail flick test; assay type: functional
Mus musculus [12] = assay: Antinociceptive activity in ICR-CD1 mouse at 250 pmol, icv by radiant heat tail flick test; assay type: functional
Mus musculus [13] = assay: Reduction in tolerance acquisition in ICR-CD1 mouse assessed as compound antinociception effect at 125 to 2500 pmol, icv administered on day 1 and repeated after 48 hrs measured on day 3 by radiant heat tail flick test; assay type: functional; design: scale not given: the % may be the effect or the level left
Mus musculus [14] = assay: Reduction in tolerance acquisition in ICR-CD1 mouse assessed as compound antinociception effect at 125 to 2500 pmol, icv administered on day 1 measured after 24 hrs by radiant heat tail flick test; assay type: functional; design: scale not given: the % may be the effect or the level left

| SMILES | Activity (Mus musculus [1]) | Activity (Mus musculus [2]) | Activity (Mus musculus [3]) [%] | Ratio ED50 (Mus musculus [4]) | ED50 (Mus musculus [5]) [pmol] | Activity (Mus musculus [6]) [%] | Activity (Mus musculus [7]) [%] | Activity (Mus musculus [8]) [%] | ED50 (Mus musculus [9]) [pmol] | Activity [10] | Activity (Mus musculus [11]) [%] | Activity (Mus musculus [12]) [%] | Activity (Mus musculus [13]) [%] | Activity (Mus musculus [14]) [%] |
| --- | --- | --- | --- | --- | --- | --- | --- | --- | --- | --- | --- | --- | --- | --- |
| Cc1c(C(=O)NN2CCCCC2)nn(-c2ccc(Cl)cc2Cl)c1-c1ccc(Cl)cc1 | inactive | inactive | – | – | – | – | – | – | – | – | – | – | – | – |
| Cc1c(C(=O)NC2CCN(C(=O)N[C@H]3CC[C@@]4(O)[C@H]5Cc6ccc(O)c7c6[C@@]4(CCN5C)[C@H]3O7)CC2)nn(-c2ccc(Cl)cc2Cl)c1-c1ccc(Cl)cc1 | – | – | 64.27 | 2.18 | 1219 | 66.01 | 33.85 | 73.55 | 559 | – | – | – | – | – |
| Cc1c(C(=O)NC2CCN(C(=O)COCC(=O)NCCNC(=O)COCC(=O)N[C@H]3CC[C@@]4(O)[C@H]5Cc6ccc(O)c7c6[C@@]4(CCN5C)[C@H]3O7)CC2)nn(-c2ccc(Cl)cc2Cl)c1-c1ccc(Cl)cc1 | – | – | 83.47 | 1.31 | 55 | 72.5 | 66.99 | 98.33 | 42 | Active | – | – | – | – |
| CNC(=O)COCC(=O)NCCCCCNC(=O)COCC(=O)N[C@H]1CC[C@@]2(O)[C@H]3Cc4ccc(O)c5c4[C@@]2(CCN3C)[C@H]1O5 | – | – | 82.15 | 1.01 | 108 | 39.54 | 24.14 | 75.98 | 106 | Active | – | – | – | – |
| Cc1c(C(=O)NC2CCN(C(=O)COCC(=O)NCCCCCCNC(=O)COCC(=O)N[C@H]3CC[C@@]4(O)[C@H]5Cc6ccc(O)c7c6[C@@]4(CCN5C)[C@H]3O7)CC2)nn(-c2ccc(Cl)cc2Cl)c1-c1ccc(Cl)cc1 | – | – | 95.43 | 9.86 | 189 | 79.58 | 86.33 | 78.51 | 19 | Active | – | – | – | – |
| CNC(=O)COCC(=O)NCCCCNC(=O)COCC(=O)N1CCC(NC(=O)c2nn(-c3ccc(Cl)cc3Cl)c(-c3ccc(Cl)cc3)c2C)CC1 | 20% | 20% | – | – | – | – | – | – | – | inactive | 20 | 20 | – | – |
| Cc1c(C(=O)NC2CCN(C(=O)COCC(=O)N[C@H]3CC[C@@]4(O)[C@H]5Cc6ccc(O)c7c6[C@@]4(CCN5C)[C@H]3O7)CC2)nn(-c2ccc(Cl)cc2Cl)c1-c1ccc(Cl)cc1 | – | – | 77.72 | 19.48 | 523 | 73.41 | 63.7 | 81.72 | 27 | Active | – | – | – | – |
| Cc1c(C(=O)NC2CCN(C(=O)COCC(=O)NCCCCCCCNC(=O)COCC(=O)N[C@H]3CC[C@@]4(O)[C@H]5Cc6ccc(O)c7c6[C@@]4(CCN5C)[C@H]3O7)CC2)nn(-c2ccc(Cl)cc2Cl)c1-c1ccc(Cl)cc1 | – | – | 89.75 | 1.8 | 9 | 87.91 | – | 92.2 | 5 | inactive | – | – | 72.81 | 47 |
